Assay results: ChEMBL document CHEMBL1148703, “Synthesis and antiviral evaluation of 6-(alkyl-heteroaryl)furo[2,3-d]pyrimidin-2(3H)-one nucleosides and analogues with ethynyl, ethenyl, and ethyl spacers at C6 of the furopyrimidine core” (J Med Chem, 2007)

Assays:
Human alphaherpesvirus 3 [1] = assay: Antiviral activity against thymidine kinase deficient VZV 07/1 in HEL cells assessed as reduction of virus plaque formation after 5 days; type: functional, organism-based; conditions: Human alphaherpesvirus 3, 07/1, HEL, 120 h
Human alphaherpesvirus 3 [2] = assay: Antiviral activity against thymidine kinase deficient VZV YS/R in HEL cells assessed as reduction of virus plaque formation after 5 days; type: functional, organism-based; conditions: Human alphaherpesvirus 3, YS/R, 120 h
Human betaherpesvirus 5 [3] = assay: Antiviral activity against HCMV AD169 in HEL cells assessed as reduction of virus plaque formation after 7 days; type: functional, organism-based; conditions: Human betaherpesvirus 5, AD169, HEL, 168 h
Summary of the method: (§1)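 Confluent HEL fibroblasts were infected with HCMV at 100 pfu per well. After 2 h the residual virus was removed and medium with a range of compound concentrations was added (duplicate). Cells were incubated 7 days at 37 °C, then fixed with ethanol and stained with Giemsa. Virus-induced cytopathicity was scored microscopically, and EC50 was read from graphic plots of % cytopathicity versus concentration.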

Human alphaherpesvirus 3 [4] = assay: Antiviral activity against TK+ VZV OKA in HEL cells assessed as reduction of virus plaque formation after 5 days; type: functional, organism-based; conditions: Human alphaherpesvirus 3, OKA, 120 h
[5] = Cytotoxicity against HEL cells after 3 days; type: cell-based; conditions: human
Summary of the method: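 HEL cells were seeded at 5 × 10^3 cells/well and allowed to grow for 24 h. Medium containing graded compound concentrations was then added, followed by 3 days at 37 °C. Cell number was counted with a Coulter counter.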

Human betaherpesvirus 5 [6] = assay: Antiviral activity against HCMV Davis in HEL cells assessed as reduction of virus plaque formation after 7 days; type: functional, organism-based; conditions: Human betaherpesvirus 5, Davis, 168 h; summary of the method: as §1
[7] = Cytotoxicity against HEL cells assessed as alteration in cell morphology after 3 days; type: cell-based; conditions: human
Thymidine kinase = molecular target: T1, Thymidine kinase (Varicella-zoster virus (strain Dumas) (HHV-3) (Human herpesvirus 3), UniProt P09250); assay: Inhibition of VZV thymidine kinase; parameters: species or system Human alphaherpesvirus 3
T1 sequence (P09250 whole entry): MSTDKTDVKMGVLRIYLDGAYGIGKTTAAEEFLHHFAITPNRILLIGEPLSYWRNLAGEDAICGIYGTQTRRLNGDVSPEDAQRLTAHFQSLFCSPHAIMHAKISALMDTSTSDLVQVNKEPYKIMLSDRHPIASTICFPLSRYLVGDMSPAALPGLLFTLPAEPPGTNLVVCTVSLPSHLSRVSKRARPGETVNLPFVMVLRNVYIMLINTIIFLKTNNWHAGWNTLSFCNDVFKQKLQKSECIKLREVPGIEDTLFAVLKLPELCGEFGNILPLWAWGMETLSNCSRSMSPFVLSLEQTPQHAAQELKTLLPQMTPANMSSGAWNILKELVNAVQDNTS
Summary of the method: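 VZV TK enzyme assay in 50 mM Tris-HCl pH 8.0 with 2.5 mM MgCl2, 10 mM DTT, 2.5 mM ATP, 10 mM NaF, 1.0 mg/mL BSA and 1 µM [CH3-3H]dThd (0.1 µCi). Run 30 min at 37 °C, spotted on DE-81 discs, washed, radioactivity counted.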

Human alphaherpesvirus 3 [8] = assay: Antiviral activity against TK+ VZV YS in HEL cells assessed as reduction of virus plaque formation after 5 days; type: functional, organism-based; conditions: Human alphaherpesvirus 3, YS, 120 h

SMILES	EC50 (Human alphaherpesvirus 3 [1])	EC50 (Human alphaherpesvirus 3 [2])	EC50 (Human betaherpesvirus 5 [3])	EC50 (Human alphaherpesvirus 3 [4])	CC50 at 72 h [5]	EC50 (Human betaherpesvirus 5 [6])	MCC at 72 h [7]	IC50 (Thymidine kinase)	EC50 (Human alphaherpesvirus 3 [8])
CCCCCCCCCCc1cc2cn([C@H]3C[C@H](O)[C@@H](CO)O3)c(=O)nc2o1	> 51 µM	> 51 µM	> 130 µM	0.094 µM	> 510 µM	64 µM	≥ 130 µM	≥ 500 µM	0.066 µM
CCCCCCCCC#Cc1cc2cn([C@H]3C[C@H](O)[C@@H](CO)O3)c(=O)nc2o1	–	–	–	–	–	–	–	217 µM	–
CCCCCCCC/C=C/c1cc2cn([C@H]3C[C@H](O)[C@@H](CO)O3)c(=O)nc2o1	> 48 µM	26 µM	22 µM	1.2 µM	230 µM	8.4 µM	≥ 120 µM	65 µM	0.72 µM
O=c1nc2oc(C#Cc3ccccc3)cc2cn1[C@H]1C[C@H](O)[C@@H](CO)O1	> 140 µM	> 140 µM	> 140 µM	≥ 140 µM	> 570 µM	> 140 µM	> 570 µM	493 µM	99 µM
Cc1ccc(C#Cc2cc3cn([C@H]4C[C@H](O)[C@@H](CO)O4)c(=O)nc3o2)cc1	36 µM	–	510 µM	66 µM	510 µM	> 130 µM	≥ 510 µM	–	41 µM
O=c1nc2oc(CCc3ccccc3)cc2cn1[C@H]1C[C@H](O)[C@@H](CO)O1	> 560 µM	–	> 560 µM	380 µM	> 560 µM	> 560 µM	> 560 µM	–	–
Cc1ccc(CCc2cc3cn([C@H]4C[C@H](O)[C@@H](CO)O4)c(=O)nc3o2)cc1	> 140 µM	–	> 540 µM	> 140 µM	> 540 µM	> 540 µM	540 µM	–	–
CCCc1ccc(CCc2cc3cn([C@H]4C[C@H](O)[C@@H](CO)O4)c(=O)nc3o2)cc1	> 50 µM	> 130 µM	> 130 µM	> 130 µM	> 130 µM	> 130 µM	≥ 130 µM	> 500 µM	≥ 50 µM
CCCCCc1ccc(CCc2cc3cn([C@H]4C[C@H](O)[C@@H](CO)O4)c(=O)nc3o2)cc1	> 120 µM	–	> 120 µM	18 µM	> 470 µM	> 120 µM	≥ 470 µM	–	–
CCCCc1ccc(-c2cc3cn([C@H]4C[C@H](O)[C@@H](CO)O4)c(=O)nc3o2)nc1	> 100 µM	> 100 µM	> 100 µM	0.23 µM	> 50 µM	> 100 µM	> 100 µM	34 µM	0.36 µM
CCCCCc1ccc(-c2cc3cn([C@H]4C[C@H](O)[C@@H](CO)O4)c(=O)nc3o2)nc1	> 100 µM	> 100 µM	> 100 µM	0.07 µM	> 50 µM	> 100 µM	> 100 µM	4.2 µM	–
CCCCCCc1ccc(-c2cc3cn([C@H]4C[C@H](O)[C@@H](CO)O4)c(=O)nc3o2)nc1	> 100 µM	70 µM	> 100 µM	0.06 µM	> 50 µM	> 100 µM	> 100 µM	3.7 µM	0.045 µM
CCCCCc1ccc(-c2cc3cn([C@H]4C[C@H](O)[C@@H](CO)O4)c(=O)nc3o2)cn1	> 20 µM	> 20 µM	> 20 µM	0.13 µM	> 50 µM	> 20 µM	100 µM	18 µM	0.09 µM
CCCCCCc1ccc(-c2cc3cn([C@H]4C[C@H](O)[C@@H](CO)O4)c(=O)nc3o2)cn1	> 20 µM	> 20 µM	> 20 µM	0.14 µM	> 50 µM	> 20 µM	100 µM	30 µM	0.09 µM
CCCCCc1cnc(-c2cc3cn([C@H]4C[C@H](O)[C@@H](CO)O4)c(=O)nc3o2)nc1	> 100 µM	> 100 µM	> 100 µM	1.9 µM	> 50 µM	> 100 µM	> 100 µM	24 µM	2 µM
CCCc1ccc(C#Cc2cc3cn([C@H]4C[C@H](O)[C@@H](CO)O4)c(=O)nc3o2)cc1	> 50 µM	> 50 µM	15 µM	41 µM	> 120 µM	8.7 µM	87 µM	–	27 µM
CCCCCCc1cnc(-c2cc3cn([C@H]4C[C@H](O)[C@@H](CO)O4)c(=O)nc3o2)nc1	> 100 µM	> 100 µM	> 100 µM	0.63 µM	> 50 µM	> 100 µM	> 100 µM	15 µM	0.71 µM
CCCC#Cc1ccc(-c2cc3cn([C@H]4C[C@H](O)[C@@H](CO)O4)c(=O)nc3o2)cn1	> 20 µM	> 20 µM	> 20 µM	0.09 µM	> 50 µM	> 20 µM	≥ 100 µM	2.9 µM	0.06 µM
CCCCCc1ccc(C#Cc2cc3cn([C@H]4C[C@H](O)[C@@H](CO)O4)c(=O)nc3o2)cc1	71 µM	–	13 µM	17 µM	110 µM	11 µM	470 µM	–	19 µM
Nc1nc2c(ncn2COCCO)c(=O)[nH]1 [ACYCLOVIR]	–	–	–	–	> 890 µM	–	> 220 µM	–	–
O=c1[nH]c(=O)n([C@H]2C[C@H](O)[C@@H](CO)O2)cc1/C=C/Br [BRIVUDINE]	≥ 99 µM	≥ 130 µM	–	0.01 µM	> 150 µM	–	> 150 µM	–	0.01 µM
CCCCCc1ccc(-c2cc3cn([C@H]4C[C@H](O)[C@@H](CO)O4)c(=O)nc3o2)cc1 [CF1743]	–	–	–	–	–	–	> 1.3 µM	–	–
Nc1nc2c(ncn2COC(CO)CO)c(=O)[nH]1 [GANCICLOVIR]	–	–	–	–	> 200 µM	8.7 µM	> 200 µM	–	2.3 µM
